Source: PubChem BioAssay (The Scripps Research Institute Molecular Screening Center)
A selection: hits, their analogues and other compounds. The true share with any hit is near 2.3%.
TAAR1 agonist = human TAAR1 agonists, primary screen, Fluo-8 calcium fluorescence, CHO RD-HGA16 cells; vehicle wells 0%, saturating PEA agonist 100%; activation, % at 3 µM; 360,000 compounds, 0.99% hits; Trace amine-associated receptor 1 (Homo sapiens), Q96RJ0;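 active = activation above the mean activation of all test compounds in the run plus 3 SD, cut at about 38% in these data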
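Test system: RD-HGA16 (CHO) cells co-expressing Gα16 and hTAAR1 | Doses: Single dose, 3 µM | Schedule: 17-24 h seeding, 75 min 37 °C dye, 30 min RT | Evaluation: % activation from peak over basal fluorescence ratio, DMSO-to-PEA scaled | Technique: Kinetic Fluo-8 calcium fluorescence | Benchmarks: Low control DMSO, high control PEA (EC100)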
V1aR counter = agonists of human V1a receptor, primary screen, counter-screen for OXTR agonist project, fluorescence, CHO-V1R cells; Vasopressin V1a receptor (Homo sapiens), P37288; Fluo-8 calcium fluorescence, agonist mode; 0% DMSO, 100% 3 nM vasopressin; activation, % at 3 µM; 320,000 compounds, 0.25% hits; AID 2797, 2010;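 active = activation above the mean activation of all tested compounds plus 3 SD, per screening run, cut at about 20% in these data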;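 also: signal is peak over basal fluorescence ratio across a 100 second FLIPR read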
Target sequence (P37288 whole entry, looked up): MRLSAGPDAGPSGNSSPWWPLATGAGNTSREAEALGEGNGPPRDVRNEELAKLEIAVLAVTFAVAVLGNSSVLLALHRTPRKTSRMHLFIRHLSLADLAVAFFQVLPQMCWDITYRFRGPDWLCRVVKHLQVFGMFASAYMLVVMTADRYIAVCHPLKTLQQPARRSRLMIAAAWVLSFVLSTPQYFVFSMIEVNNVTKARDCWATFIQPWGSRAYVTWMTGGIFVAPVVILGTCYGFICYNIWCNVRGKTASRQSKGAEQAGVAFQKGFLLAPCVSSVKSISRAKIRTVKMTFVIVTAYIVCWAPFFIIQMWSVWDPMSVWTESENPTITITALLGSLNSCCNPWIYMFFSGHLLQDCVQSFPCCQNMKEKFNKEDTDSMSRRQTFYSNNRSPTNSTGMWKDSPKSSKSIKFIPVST
TAAR1 antag = human TAAR1 antagonists, primary screen, Fluo-8 calcium fluorescence, CHO RD-HGA16 cells; Trace amine-associated receptor 1 (Homo sapiens), Q96RJ0; antagonist; inhibition, % at 3 µM; 360,000 compounds, 1.5% hits;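 active = inhibition above a per-plate cutoff, the mean inhibition of test compounds on that plate plus 3 SD, cut at about 49% in these data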;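 also: 0% = DMSO plus EC80 beta-PEA response and 100% = DMSO alone without agonist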
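Test system: hTAAR1-expressing CHO RD-HGA16 cells, Gα16-coupled; Probe or stimulus: EC80 β-phenethylamine stimulus; Compound dosing: single nominal final test compound concentration of 3 µM; Timing: 140 s kinetic read after compound, 140 s after agonist; Signal: Fluo-8 calcium-sensitive fluorescence; Measure: % inhibition of agonist calcium response; Controls: DMSO and EC80 PEA controls.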
OXTR ag = human OXTR agonists, primary screen, fluorescence, CHO-OTR cells, Fluo-8 calcium; Oxytocin receptor (Homo sapiens), P30559; Fluo-8 calcium fluorescence; normalized: DMSO 0%, oxytocin 100%; activation, % at 3 µM; 320,000 compounds, 0.32% hits;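 active = activation above the mean of all tested compounds plus 3 SD, cutoff set per screening run, cut at about 20% in these data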;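 also: peak over basal fluorescence ratio from a 100 s FLIPR kinetic read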
OXTR potentiator = human OXTR potentiators, primary screen, fluorescence, CHO-OTR cells, Fluo-8 calcium. Oxytocin receptor (Homo sapiens), P30559. Fluo-8 calcium fluorescence, potentiator mode; 0% = oxytocin EC15, 100% = EC100. activation, % at 3 µM. 320,000 compounds, 0.061% hits. AID 2445, 2010;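 active = activation above that plate's cutoff, the mean activation of tested compounds plus 3 SD, cut at about 6.6% in these data, passing the limit was not always enough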;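 also: 100% uses oxytocin at 75 nM as the full agonist control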
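Dosing: Single dose, 3.0 µM nominal final compound concentration | Material: Human OTR in CHO cells | Technique: Kinetic Fluo-8 calcium fluorescence | Benchmarks: EC15 oxytocin alone as 0%, 75 nM oxytocin as 100% | Probe or stimulus: Oxytocin at about EC15, sub-maximal agonist stimulus | Incubation: Compound 6 min at room temperature before oxytocin, 100 s read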
Numbers without * were called inactive; . = no result given.

SMILES | TAAR1 agonist | V1aR counter | TAAR1 antag | OXTR ag | OXTR potentiator
COC(=O)c1ccc(NC(=S)Nc2ccccc2)cc1 | 3.1 | 0.5 | -6.0 | 1.1 | -0.1
CCOC(=O)c1c(C)[nH]c(C)c1S(=O)(=O)NCCc1cccs1 | 40.5* | 1.3 | -10.0 | -0.1 | -0.7
O=C1CCN(C(=O)c2ccccc2)c2ccccc21 | 3.1 | . | 0.6 | . | .
Fc1ccc(OCCCCN2CCOCC2)cc1 | 6.6 | 0.7 | -4.1 | 1.2 | -7.5
CC(NC(=O)c1ccccc1F)C1CC1 (stereo not drawn) | 6.8 | 1.3 | -10.9 | 0.8 | -5.2
COc1ccccc1C(=O)NCCC(=O)Nc1ccc(S(=O)(=O)N2C(C)CCCC2C)cc1 (stereo not drawn) | 8.8 | 3.2 | 1.1 | -0.5 | -9.1
CN(CC(=O)Nc1cccc(F)c1)C(=O)c1ccc2c(c1)CC(c1ccccc1)OC2=O (stereo not drawn) | 19.2 | . | 58.4* | . | .
O=C(C=Cc1ccccc1)CC(c1ccccc1)N1CCOCC1 (stereo not drawn) | 3.4 | . | -6.2 | . | .
C[C@@H]1CCC2[C@](C)(CO)[C@@H](O)CC[C@]2(C)[C@@]12CC[C@@](CO)(CC(=O)O)O2 (stereo partly drawn) | 0.2 | -0.4 | 2.0 | 0.4 | -4.8
CC(C)N1CCN(c2ccc(OCC3COC(Cn4cncn4)(c4ccc(Cl)cc4Cl)O3)cc2)CC1 (stereo not drawn) | 20.2 | . | 61.0* | . | .
Cc1c(C(=O)NCc2ccccc2)oc2ccc(S(=O)(=O)N3CCC4(CC3)OCCO4)cc12 | 18.3 | 3.8 | 22.8 | 1.4 | -6.9
O=C(Nc1ccc(N2CCOCC2)cc1)C1CCN(S(=O)(=O)c2ccccc2F)CC1 | 3.9 | 5.1 | -26.2 | 3.7 | -2.5
O=C1NC[C@@H](CCCCN2C[C@H](Cc3ccc(O)cc3)N(CCc3ccccc3)C(=O)C2=O)N(CCC2CCCCC2)C1=O | 1.8 | . | -14.9 | . | .
CCc1nnc(NC(=O)CSCc2cc(=O)n3ccsc3n2)s1 | 1.3 | 1.5 | -16.2 | 1.5 | 1.9
Cc1ccccc1NC(=O)C(=O)NCC1CCCN1S(=O)(=O)c1cccs1 (stereo not drawn) | 1.4 | -0.5 | -8.4 | -0.7 | -14.6
CC[n+]1c(/C=C/C=C/N(C(C)=O)c2ccccc2)sc2ccccc21 | -4.6 | -0.6 | 102.4* | 0.3 | 2.6
O=C1NC(Cc2ccc(O)cc2)c2nc3ccc(F)cc3c(=O)n2-c2cc3ccccc3cc21 (stereo not drawn) | 7.7 | . | 50.3* | . | .
CCN1C(=O)c2cccc3c(S(=O)(=O)N(C)C)ccc1c23 | 0.7 | . | -12.0 | . | .
CCCn1c2ccccc2c2cnn(CC(=O)NC3CCCC(C)C3C)c(=O)c21 (stereo not drawn) | 0.2 | -0.2 | -22.8 | -2.8 | -2.6
COc1ccc(CC(N)c2csc(NC(=O)C(c3ccccc3)c3ccccc3)n2)cc1 (stereo not drawn) | 47.4* | . | 23.0 | . | .
Fc1ccc2[nH]c3c(N4CCN(c5ccccc5)CC4)ncnc3c2c1 | 21.7 | 10.8 | 56.7* | 15.1 | -32.6
CCN1CCN(c2ccc(S(=O)(=O)N3CCCCC3)cc2NC(=O)Cc2ccc(Cl)c(Cl)c2)CC1 | . | 48.9* | . | 86.3* | -18.4
CNC(=O)COC(=O)/C=C/c1c(C)nn(-c2ccccc2)c1C | 0.6 | 0.8 | 11.7 | 1.0 | 3.4
CCCCCc1c(-c2ccc(OC)cc2)ncn1CCc1ccccc1OC | 14.4 | . | 60.7* | . | .
CNC(=O)c1ccc(NC(=O)c2ccc3c(=O)n4c(nc3c2)CCC4)cc1 | 13.4 | 0.4 | 52.5* | 0.5 | 2.2
O=C(CN1CCN(Cc2ccc3c(c2)OCO3)CC1)c1c[nH]c2ccccc12 | 38.1* | 2.7 | 1.6 | 8.8 | -11.7
